# Rows were chosen to be rich in hits. Some 2.8% of all compounds tested hit in one or more screens of this group.
# T cell HTS = modulates CD8 T cell binding to vesicles. 2C CD8+ T cell-vesicle binding, flow cytometry; hits give low values. response (vesicle binding), % at 7 µM. 0.068% of 330,000 active. AID 2052;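 active = response, share of CD8 T cells binding vesicles, and their 90th percentile fluorescence all below set limits, cut at about 80% in these data, passing the limit was not always enough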;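 note: values below 100% mean blocked vesicle binding to the CD8+ T cells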
#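 incubation = binding step 1.5 h, 37 °C, antibody labelling 20 min, ice | test system = 2C mouse CD8+ T cells | read-out basis = percent CD8+ FL2 mean versus row control | controls = Peptide-free naked vesicles (low) and QL9 vesicles with 0.7% DMSO vehicle (high) | detection = flow cytometry of vesicle-bound cells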
# Rtt109 Vps75 = inhibitors of Candida albicans Rtt109/Vps75 histone acetyltransferase; Q5AAJ8; purified Rtt109/Vps75, ThioGlo CoA-SH fluorescence, 4 h; inhibition, % at 34.9 µM; 0.16% of 330,000 active;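 active = inhibition of at least 50% in every replicate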
# GRIN3A LBD mod = modulates the human NR3A ligand-binding domain | NR3A LBD differential scanning fluorimetry, Tm shift; 0% = protein alone, 100% = glycine-bound protein | Tm shift relative to glycine control, % at 25 µM | 2.5% of 340,000 active | AID 1259313;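 active = melting temperature shift of at least 10% of the positive control shift, at one fixed dose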
# GASC-1 inh = inhibitors of human GASC-1 (JMJD2C) demethylase; 0.069% of 330,000 active; GST-JMJD2C(1-420) H3K9me3 demethylation, DELFIA europium; inhibition, % at 2.35 µM;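 active = more than half of a compound's replicate wells show inhibition beyond 50%, single wells judged on their own value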;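 note: signal counts dimethyl H3K9 product captured on neutravidin plate; 0% = median of DMSO wells and 100% = 0.3 times that DMSO median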
# Target sequence (Q9H3R0 1-420 limits assumed): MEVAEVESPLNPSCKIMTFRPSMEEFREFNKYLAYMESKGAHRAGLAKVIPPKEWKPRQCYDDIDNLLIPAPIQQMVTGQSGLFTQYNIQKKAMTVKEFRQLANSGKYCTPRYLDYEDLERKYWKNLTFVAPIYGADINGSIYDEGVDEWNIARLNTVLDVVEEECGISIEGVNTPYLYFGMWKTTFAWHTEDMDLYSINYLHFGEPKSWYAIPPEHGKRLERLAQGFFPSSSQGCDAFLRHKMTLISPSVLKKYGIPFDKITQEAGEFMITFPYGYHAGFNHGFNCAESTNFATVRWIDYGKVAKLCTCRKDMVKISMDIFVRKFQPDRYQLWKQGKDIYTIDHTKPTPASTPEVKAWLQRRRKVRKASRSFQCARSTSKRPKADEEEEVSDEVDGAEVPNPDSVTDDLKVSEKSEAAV
# Starred values were filed as active, the others as inactive; i = inactive; ? = inconclusive; · = no result shown.
SMILES,T cell HTS,Rtt109 Vps75,GRIN3A LBD mod,GASC-1 inh
O=C(NCc1ccco1)c1cccc(Nc2nc3ccc(Br)cc3[nH]2)c1,147,3,13*,1
COc1ccc(OCC(=O)c2c[nH]c3ccccc23)cc1,308,-3,14*,3
COc1ccc(C(=O)Nc2ccc3ccccc3c2)c(OC)c1,193,-2,18*,5
O=C(O)c1ccccc1C(=O)Nc1ccc(Nc2ccc([N+](=O)[O-])cc2[N+](=O)[O-])cc1,354,·,10*,-2
O=C(NCCOc1ccccc1)c1ncn[nH]1,354,-2,10*,5
CCOC(=O)c1ccc(NC(=S)Nc2ccc(Br)cc2N)cc1,493,10,23*,-1
Cc1noc(C)c1S(=O)(=O)N(C)C[C@H]1Oc2c(NC(=O)Nc3ccccc3)cccc2C(=O)N([C@H](C)CO)C[C@@H]1C,0,-4,-1,32
CCOC(=O)C1=C(C)NC(=S)NC1c1ccc(OCC(=O)N2CCCCCC2)cc1 (stereo unspecified),169,4,-1,0
CC(=O)Nc1ccc(NC(=O)c2ccc(NS(=O)(=O)c3cc(C(C)(C)C)cc(C)c3C)cc2)cc1,676,-1,26*,2
CCc1ccc(-c2cc(C)no2)cc1S(=O)(=O)NCCN1CCC(C)CC1,473,0,15*,-39
CC(C)Oc1ccc(C(=O)NC2(C(F)(F)F)NC(=O)N(CCCc3ccccc3)C2=O)cc1 (stereo unspecified),81,16,14*,-12
O=C(N/N=C/c1c(O)ccc2ccccc12)c1[nH]ncc1Br,398,12,30*,-5
CNC(=S)Nc1ccc(-c2nc3ccc(C)cc3s2)cc1,347,13,28*,8
COc1ccccc1CC(=O)N1CCC(n2nccc2NC(=O)C2CCOC2)CC1 (stereo unspecified),587,-14,10*,-4
O=C(CCc1ccc(Oc2cc([N+](=O)[O-])cc([N+](=O)[O-])c2)cc1)Nc1cccc(Cl)c1,238,4,11*,1
Cc1cc(Cl)c(OCCOCCN2CCC(C)CC2)c(Br)c1,95,1,17*,2
Cc1ccc(S(=O)(=O)N2CCCCC2)cc1NS(=O)(=O)c1ccccc1F,717,-2,-1,0
N#C/C(=N\Nc1ccc(S(=O)(=O)N2CCc3ccccc32)cc1)C(N)=S,157,11,23*,-10
CCCN(CC(=O)Nc1ccccc1C)CC(=O)Nc1ccc(Br)cc1F,311,-5,0,-16
Cc1ccc(N2C(=O)C(c3c(C)[nH]n(-c4ccccc4)c3=O)(C(F)(F)F)C3=C2CC(C)(C)CC3=O)cc1 (stereo unspecified),607,?,-5,3
CN(C)c1ccc(S(=O)(=O)N2CCCCC2)cc1NC(=O)C1=COCCO1,294,2,-1,2
Oc1ccc(-c2nccc(-c3ccc(Br)cc3)n2)cc1,246,1,37*,-10
NC(=O)c1c(NC(=O)CN2CCN(S(=O)(=O)c3ccccc3)CC2)sc2c1CCC2,305,0,-3,11
CCCCCC(=O)NC(=S)Nc1ccc(Cl)cn1,244,-3,1,-1
COc1ccc(C(=O)Nc2ccc(OCc3ccccc3)cc2)cc1[N+](=O)[O-],473,-5,34*,1
SMILES,T cell HTS,Rtt109 Vps75,GRIN3A LBD mod,GASC-1 inh
CC(C)n1c(O)c(/C=C2\C=NN=C2c2ccccc2)sc1=S,836,-7,11*,?
Cc1ccc(C2=NOC(=O)/C2=C\c2ccc(C)o2)cc1,112,1,13*,-17
CCOC(=O)c1sc2nc(C)nc(SCC(=O)N(C)C3CCS(=O)(=O)C3)c2c1C (stereo unspecified),247,50*,1,7
CC(=O)c1c(C)oc2ccc(NS(=O)(=O)c3cccs3)cc12,200,-1,17*,5
CCOc1ccc(N2C(=O)C(Cl)=C(N3CCOCC3)C2=O)cc1,209,116*,0,-2
Cc1c(Cc2ccccc2)sc(/N=C/c2c(O)ccc3ccccc23)c1C(N)=O,132,2,12*,-7
COC(=O)c1ccc(C(=O)OC)c(NC(=O)COC(=O)CC2CC3CCC2C3)c1 (stereo unspecified),394,2,19*,4
CCN(CC)CC(=O)Nc1c(C)cc(C)cc1C,·,·,10*,·
O=C(NN=Cc1cc(=O)[nH]c(=O)[nH]1)c1ccncc1,·,6,-4,·
Cc1ccc(O)c(/C=N/NC(=O)c2[nH]ncc2Br)c1,226,46,-16,8
COc1ccc(S(=O)(=O)N2CCc3ccccc32)cc1C(=O)NC1(C)CCS(=O)(=O)C1 (stereo unspecified),254,5,1,4
CC(=O)c1ccc(NC(=S)Nc2cccc3ccccc23)cc1,i,-1,-2,-3
Cc1[nH]n(-c2ncc(-c3ccc(Cl)cc3)s2)c(=O)c1C(c1ccc(Cl)cc1)C(C#N)C#N (stereo unspecified),119,2,17*,4
CCOC(=O)Nc1ccc2c(CN(C)Cc3ccc(F)cc3)cc(=O)oc2c1,190,-5,14*,1
COc1ccc2cc(Br)ccc2c1CC(=O)NCCCN1CCOCC1,368,1,-4,57*
Cc1cccc(NC(=O)c2cc(-c3cc(C)c(C)cc3O)n[nH]2)c1,561,-1,14*,8
O=C(NC1=C(Nc2ccc(Cl)cc2)C(=O)c2ccccc2C1=O)c1ccccc1,242,6,-3,4
CC(C)(C)OC(=O)N1CCC(C(=O)Nc2ccc(C(=O)N3CCCCC3)cc2)CC1,·,-5,-1,·
COc1ccc(/C=N/NC(=O)c2ccc(Br)cc2)c(OC)c1,162,-18,1,6
O=C(Nc1ccc(Cl)c(Cl)c1)N1CCOCC1,191,3,-1,7
Oc1ccc(/C=N/Nc2cccc(Cl)n2)c(O)c1,152,16,27*,-2
CCSc1ccc([C@@H]2[C@@H]3C(=O)N(C)C(=O)[C@@H]3[C@]3(C(=O)OC)CCCCN23)cc1OC,0.0*,8,-1,·
O=C1CC(N(Cc2ccc3c(c2)OCO3)C(=O)Nc2ccc(F)cc2)C(=O)N1c1ccccc1 (stereo unspecified),·,-8,27*,0
CC(C)n1cc2c(N)ncnc2n1,·,-4,1,·
Cc1noc(C)c1S(=O)(=O)N1CCN(c2ccc([N+](=O)[O-])cc2)CC1,298,-9,1,1
CCOC(=O)c1c(C)[nH]c(C(=O)OCC(=O)Nc2ccc(Cl)cn2)c1C,579,13,1,-4
CCCCN(Cc1nc2ccccc2c(=O)[nH]1)C(=O)c1nn(C)c(=O)c2ccccc12,·,3,-1,·
CC1(c2ccc(Cl)cc2)NC(=O)N(CC(=O)N2CCCC2)C1=O (stereo unspecified),255,6,11*,3

# Bioassay records as filed in PubChem.
